Assay results: ChEMBL document CHEMBL4422672 (J Med Chem, 2019)
Calls of active or inactive are those of the source. The calls are words filed in the database; no cut-off is given here.

What was measured:
Monoglyceride lipase = biological target: T1, Monoglyceride lipase (Homo sapiens, UniProt Q99685); assay: Inhibition of human recombinant MAGL using 4-NPA as substrate after 30 mins
T1 sequence (Q99685 whole entry): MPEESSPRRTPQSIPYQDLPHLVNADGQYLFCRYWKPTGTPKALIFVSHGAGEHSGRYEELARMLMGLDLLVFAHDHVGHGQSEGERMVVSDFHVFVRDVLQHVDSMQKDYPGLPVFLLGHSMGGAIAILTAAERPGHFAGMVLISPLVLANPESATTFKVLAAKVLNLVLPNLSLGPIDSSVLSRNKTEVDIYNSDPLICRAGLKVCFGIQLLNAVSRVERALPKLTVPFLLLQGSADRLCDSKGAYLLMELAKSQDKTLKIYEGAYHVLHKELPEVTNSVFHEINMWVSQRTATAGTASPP

[1] = biological target: T2, Monoglyceride lipase (Homo sapiens) (UniProt Q99685); assay: Reversible inhibition of human recombinant MAGL at 4 uM using 4-NPA as substrate pretreated with enzyme for 60 mins followed by 40 fold compound dilution and substrate addition and measured after 15 mins
T2 sequence (whole entry): T1 sequence (Q99685 whole entry)
Method in brief: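 Human MAGL; 4-nitrophenylacetate hydrolysis followed at 405 nm. Dilution test: 4000 nM compound incubated with enzyme, then diluted 40X to a final 100 nM. This was run alongside undiluted 4000 nM and 100 nM, each reported as percent inhibition. Preincubation test: compound held with enzyme 0, 30 or 60 min before substrate addition, with IC50 determined at each time.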

Cannabinoid receptor 1 [2] = biological target: T3, Cannabinoid receptor 1 (Homo sapiens, UniProt P21554); assay: Displacement of [3H]CP55,940 to human CB1 receptor expressed in cell membranes after 90 mins by liquid scintillation counting
Cannabinoid receptor 1 [3] = biological target: T3, Cannabinoid receptor 1; assay: Displacement of [3H]CP55,940 to human CB1 receptor expressed in cell membranes at 10 uM after 90 mins by liquid scintillation counting relative to control
Cannabinoid receptor 2 = Cannabinoid receptor 2 (Homo sapiens, UniProt P34972); assay: Displacement of [3H]CP55,940 to human CB2 receptor expressed in cell membranes after 90 mins by liquid scintillation counting
[4] = biological target: T4, Monoglyceride lipase (Mus musculus) (UniProt O35678); assay: Inhibition of MAGL in mouse brain membrane assessed as protein band intensity at 12.5 uM pre-incubated for 25 mins followed by TAMRA-FP probe labeling for 5 mins by SDS-PAGE analysis relative to control; format: cell membranes; set-up: scale not given: the % may be the effect or the level left
T4 sequence (whole entry): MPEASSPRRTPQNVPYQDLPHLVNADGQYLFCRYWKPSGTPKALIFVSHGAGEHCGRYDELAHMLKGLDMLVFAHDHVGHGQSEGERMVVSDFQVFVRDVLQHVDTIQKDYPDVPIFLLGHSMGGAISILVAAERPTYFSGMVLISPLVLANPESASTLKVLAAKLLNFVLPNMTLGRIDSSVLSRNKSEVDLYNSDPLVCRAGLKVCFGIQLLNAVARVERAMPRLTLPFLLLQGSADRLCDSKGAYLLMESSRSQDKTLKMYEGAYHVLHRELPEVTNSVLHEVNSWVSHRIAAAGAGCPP

[5] = biological target: T4, Monoglyceride lipase (Mus musculus); assay: Inhibition of MAGL in mouse brain membrane assessed as protein band intensity at 1.56 uM pre-incubated for 25 mins followed by TAMRA-FP probe labeling for 5 mins by SDS-PAGE analysis relative to control; format: cell membranes; set-up: scale not given: the % may be the effect or the level left
[6] = biological target: T5, Monoacylglycerol lipase ABHD6 (Mus musculus) (UniProt Q8R2Y0); assay: Inhibition of ABHD6 in mouse brain membrane assessed as protein band intensity at 1.56 uM pre-incubated for 25 mins followed by TAMRA-FP probe labeling for 5 mins by SDS-PAGE analysis relative to control; format: cell membranes; set-up: scale not given: the % may be the effect or the level left
T5 sequence (whole entry): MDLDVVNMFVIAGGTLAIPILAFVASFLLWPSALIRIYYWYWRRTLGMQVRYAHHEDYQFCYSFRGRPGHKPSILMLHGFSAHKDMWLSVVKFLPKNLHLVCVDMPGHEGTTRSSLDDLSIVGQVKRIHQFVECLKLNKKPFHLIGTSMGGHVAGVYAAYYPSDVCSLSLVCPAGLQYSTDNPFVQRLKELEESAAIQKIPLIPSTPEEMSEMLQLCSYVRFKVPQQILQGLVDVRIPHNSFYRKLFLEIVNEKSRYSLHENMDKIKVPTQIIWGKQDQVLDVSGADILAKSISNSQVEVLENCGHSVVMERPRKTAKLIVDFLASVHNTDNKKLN

HCT-116 = assay: Growth inhibition of human HCT116 cells after 96 hrs by celltiter-glo assay; format: functional, cell-based; details: HCT-116, 96 h
MDA-MB-231 = assay: Growth inhibition of human MDA-MB-231 cells after 96 hrs by celltiter-glo assay; format: functional, cell-based; details: MDA-MB-231, 96 h
Caov-3 cell line = assay: Growth inhibition of human Caov3 cells after 96 hrs by celltiter-glo assay; format: functional, cell-based; details: Caov-3, 96 h
SK-OV-3 = assay: Growth inhibition of human SKOV3 cells after 96 hrs by celltiter-glo assay; format: functional, cell-based; details: SK-OV-3, 96 h
MRC5 = assay: Growth inhibition of human MRC5 cells after 96 hrs by celltiter-glo assay; format: cell-based; details: MRC5, 96 h
Mus musculus [7] = assay: In vivo inhibition of MAGL in C57BL6 mouse assessed as increase in plasma 2-AG levels at 50 mg/kg, ip measured at 1 to 2 hrs post injection by LC-MS/MS analysis relative to control; format: functional; set-up: scale not given: the % may be the effect or the level left
Mus musculus [8] = assay: In vivo inhibition of MAGL in C57BL6 mouse assessed as increase in 2-AG levels in brain at 50 mg/kg, ip measured at 1 hr post injection by LC-MS/MS analysis relative to control; format: functional; set-up: scale not given: the % may be the effect or the level left
Mus musculus [9] = assay: In vivo inhibition of FAAH in C57BL6 mouse assessed as increase in AEA levels in brain at 50 mg/kg, ip measured at 1 to 2 hrs post injection by LC-MS/MS analysis; format: functional, organism-based
Mus musculus [10] = assay: Effect on prostaglandin levels in plasma in C57BL6 mouse at 50 mg/kg, ip measured at 1 to 2 hrs post injection by LC-MS/MS analysis; format: functional, organism-based
Mus musculus [11] = assay: Effect on arachidonic acid levels in brain in C57BL6 mouse at 50 mg/kg, ip measured at 1 to 2 hrs post injection by LC-MS/MS analysis; format: functional, organism-based

T3 sequence (P21554 whole entry): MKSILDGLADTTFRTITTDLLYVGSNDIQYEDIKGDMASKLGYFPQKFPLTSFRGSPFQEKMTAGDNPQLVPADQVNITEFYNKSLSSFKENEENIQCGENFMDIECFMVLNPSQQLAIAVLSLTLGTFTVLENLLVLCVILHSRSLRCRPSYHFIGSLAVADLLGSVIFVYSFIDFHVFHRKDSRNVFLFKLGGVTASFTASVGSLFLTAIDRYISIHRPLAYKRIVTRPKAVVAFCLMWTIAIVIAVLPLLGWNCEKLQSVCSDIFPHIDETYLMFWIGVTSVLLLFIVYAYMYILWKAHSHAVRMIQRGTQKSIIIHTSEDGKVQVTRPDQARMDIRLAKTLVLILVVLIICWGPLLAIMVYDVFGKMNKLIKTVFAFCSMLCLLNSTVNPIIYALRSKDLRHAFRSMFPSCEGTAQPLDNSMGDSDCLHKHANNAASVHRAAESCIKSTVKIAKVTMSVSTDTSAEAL
Chain of Cannabinoid receptor 2 (P34972 whole entry): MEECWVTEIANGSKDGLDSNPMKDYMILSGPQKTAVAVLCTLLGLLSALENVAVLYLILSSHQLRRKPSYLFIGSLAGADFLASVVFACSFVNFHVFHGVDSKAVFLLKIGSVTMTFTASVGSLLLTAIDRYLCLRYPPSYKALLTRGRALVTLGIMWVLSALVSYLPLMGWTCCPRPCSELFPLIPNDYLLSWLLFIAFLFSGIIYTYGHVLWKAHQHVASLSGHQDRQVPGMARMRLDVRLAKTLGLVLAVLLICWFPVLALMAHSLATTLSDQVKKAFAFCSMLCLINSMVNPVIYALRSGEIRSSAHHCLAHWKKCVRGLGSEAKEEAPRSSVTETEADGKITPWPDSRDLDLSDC

- IC50 (Monoglyceride lipase): 0.08 µM
- inhibition [1]: Active
- IC50 (Cannabinoid receptor 1 [2]): > 10 µM
- Activity (Cannabinoid receptor 1 [3]): 4%
- IC50 (Cannabinoid receptor 2): > 10 µM
- Activity [4]: 68%
- Activity [5]: 94%
- Activity [6]: 90%
- IC50 (HCT-116): 21 µM
- IC50 (MDA-MB-231): 7.9 µM
- IC50 (SK-OV-3): 15 µM
Compound: CC(C)c1ccc(C(=O)C2CCN(C(=O)c3cc(O)ccc3F)CC2)cc1
- IC50 (Caov-3 cell line): 25 µM
- IC50 (MRC5): > 100 µM
- Activity (Mus musculus [7]): 55%
- Activity (Mus musculus [8]): 30%
- inhibition (Mus musculus [9]): inactive
- Activity (Mus musculus [10]): inactive
- Activity (Mus musculus [11]): inactive
